Rows were chosen to be rich in hits. Some 2.6% of all compounds tested hit in one or more screens of this group.
TCR CD3 inh – inhibitors of human TCR-CD3 interaction, primary screen, biochemical, fluorescence, TAMRA-labeled TCR probe; hit rate 0.37% among 360,000; inhibition, % at 9.4 µM; AID 651800, 2012;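 further: recombinant mutant TCR 2C K166C tagged with TAMRA read by polarization; 0% = receptor in buffer alone and 100% = receptor with positive control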
HTRA1 inh – HTRA1 serine protease inhibitors, primary screen, biochemical, fluorescence polarization, HTS | Q92743 | recombinant HTRA1, FP-rhodamine activity-based probe | inhibition, % at 5.96 µM | hit rate 0.5% among 340,000 | AID 504803, 2011; in the data active means inhibition above about 36%;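 further: 0% = enzyme with DMSO and 100% = wells lacking enzyme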
SIAE primary – human SIAE inhibitors, primary screen, biochemical, fluorescence polarization, FP-Rh probe, 1536-well HTS; Sialate O-acetylesterase (Homo sapiens), Q9HAT2; SIAE FP-Rh probe binding; inhibition, % at 9.66 µM; hit rate 0.69% among 370,000; AID 1053197, 2014;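 active means inhibition above a cutoff: mean of compounds within the control limits plus 3 SD of those, cut at about 17% in these data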;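 further: 0% = plate median of compound wells and 100% = probe without SIAE protein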
PRMT1 inh – PRMT1 methyltransferase inhibitors, primary screen, biochemical, fluorescence polarization | AID 652257, 2013 | inhibition, % at 2.79 µM | recombinant PRMT1, activity-based probe fluorescence polarization | hit rate 1.3% among 370,000;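 active means inhibition above about 21% made by adding two undisclosed values, limit read from the data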
Target sequence (Q99873 whole entry, looked up): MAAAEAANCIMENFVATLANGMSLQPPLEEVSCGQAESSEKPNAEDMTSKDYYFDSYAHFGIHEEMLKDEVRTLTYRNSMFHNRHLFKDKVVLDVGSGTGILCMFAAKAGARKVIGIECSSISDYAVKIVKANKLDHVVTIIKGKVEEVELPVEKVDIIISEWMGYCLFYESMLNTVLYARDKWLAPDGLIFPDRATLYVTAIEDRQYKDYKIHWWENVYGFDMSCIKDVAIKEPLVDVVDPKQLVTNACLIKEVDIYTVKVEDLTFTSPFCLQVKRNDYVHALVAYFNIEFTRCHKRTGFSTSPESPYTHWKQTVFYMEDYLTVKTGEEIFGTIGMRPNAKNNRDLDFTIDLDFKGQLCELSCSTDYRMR
mABHD4 FP – ABHD4 inhibitors, primary screen, biochemical, fluorescence polarization, mouse; AID 720543, 2013; purified mABHD4, FP-Rh probe fluorescence polarization; inhibition, % at 8.92 µM; hit rate 0.54% among 370,000; (Lyso)-N-acylphosphatidylethanolamine lipase (Mus musculus), Q8VD66;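 active means inhibition exceeding the mean over every tested compound plus 3 SD, cut at about 30% in these data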;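 further: 0% = plate median of compound wells and 100% = S159A mutant with DMSO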
Target sequence (Q8VD66 whole entry, looked up): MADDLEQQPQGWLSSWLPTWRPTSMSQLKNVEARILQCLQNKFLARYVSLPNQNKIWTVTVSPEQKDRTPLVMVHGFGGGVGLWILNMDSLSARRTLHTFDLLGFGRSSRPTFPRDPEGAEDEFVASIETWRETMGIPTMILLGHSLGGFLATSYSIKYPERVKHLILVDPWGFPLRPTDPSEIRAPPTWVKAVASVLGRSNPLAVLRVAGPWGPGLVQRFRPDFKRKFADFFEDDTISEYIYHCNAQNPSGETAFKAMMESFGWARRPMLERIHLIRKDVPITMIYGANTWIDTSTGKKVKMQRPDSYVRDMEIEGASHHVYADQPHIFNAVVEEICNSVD
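Test system: mABHD4 protein; Read-out basis: % inhibition; Incubation: 45 min + 60 min at 25 °C; Repeats: single replicate; Technique: fluorescence polarization with parallel and perpendicular emission, 525/598 nm; Compound: 8.92 µM, single dose; Benchmarks: full inhibition S159A mutant plus DMSO, zero as sample-well median.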
HTRA1 inh conf – HTRA1 protease inhibitors, retest, confirmation, biochemical, fluorescence polarization. hit rate 66% among 1,600. inhibition, % at 5.96 µM. AID 540248, 2011. recombinant HTRA1, FP-rhodamine activity-based probe. shares compounds with HTRA1 inh;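 active means mean inhibition over three repeats above a set limit taken from the earlier primary screen, cut at about 37% in these data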;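 further: 0% = HTRA1 with DMSO and 100% = wells lacking HTRA1; inhibitors block probe binding so polarization drops and inhibition rises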
BSA probe FL – compounds interfering with TAMRA-BSA probe, counter-screen for TCR-CD3 interaction inhibitor project, biochemical, fluorescence, TAMRA-labeled BSA | inhibition, % at 9.4 µM | shares compounds with TCR CD3 inh | AID 652035, 2013 | TAMRA-labeled BSA probe fluorescence counterscreen | hit rate 10% among 1,200; in the data active means inhibition above about 23%;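 further: 0% = buffer low control and 100% = reference high control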
TCR-CD3 conf – TCR-CD3 interaction inhibitors, retest, confirmation, biochemical, fluorescence, TAMRA-labeled TCR probe; AID 652036, 2013; inhibition, % at 9.4 µM; hit rate 48% among 1,200; shares compounds with TCR CD3 inh; TAMRA-labeled TCR probe fluorescence binding assay
ABHD4 confirm – ABHD4 inhibitors, retest, confirmation, biochemical, fluorescence polarization, mouse. purified mABHD4, FP-Rh probe fluorescence polarization. inhibition, % at 8.92 µM. AID 720658, 2013. shares compounds with mABHD4 FP. hit rate 55% among 1,800;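 active means mean inhibition across replicates above the hit cutoff set in the primary screen, cut at about 30% in these data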;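 further: 0% = wild-type ABHD4 with DMSO and 100% = catalytically dead S159A mutant with DMSO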
SIAE inh conf – human SIAE inhibitors, retest, confirmation, biochemical, fluorescence polarization, FP-Rh probe, triplicate. shares compounds with SIAE primary. AID 1117263, 2014. inhibition, % at 9.66 µM. SIAE FP-Rh activity-based probe. hit rate 13% among 2,300;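 active means mean inhibition of the replicates above the hit cutoff set in the primary screen, cut at about 17% in these data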;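 further: 0% = SIAE with DMSO and probe and 100% = probe without SIAE; inhibitors lower polarization as more probe stays unbound to SIAE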
The depositor's hits bear a star; . = no result given; + = active, no number. Unless noted, no stated cut-off is given here; in the data, active means inhibition above about 19%; inactive means the rest.

SMILES	TCR CD3 inh	HTRA1 inh	SIAE primary	PRMT1 inh	mABHD4 FP	HTRA1 inh conf	ABHD4 confirm	SIAE inh conf	others
C/C(=N\NC(=O)c1cc2ccccc2cc1O)c1ccc(C)o1	1.0	46.8*	23.7*	-1.1	28.0	22.9	.	-1.5
O=C(N/N=C/c1cc2c3c(c1O)CCCN3CCC2)c1ccccc1O	69.0*	51.1*	43.3*	17.0	44.2*	58.1*	22.2	36.2*	BSA probe FL=31.1*;TCR-CD3 conf=68.5*
COCCN=c1scc(-c2ccco2)n1/N=C/c1ccc(O)c(O)c1O	25.8*	67.9*	28.3*	40.4*	60.3*	78.0*	61.5*	-3.6	BSA probe FL=-28.2;TCR-CD3 conf=23.8*
Oc1ccc(N=Nc2ccc3c(c2)OCCO3)c2cccnc12	4.5	50.2*	20.4*	-4.2	18.5	69.1*	.	13.5
O=C(Nc1cccc2[nH]ncc12)NS(=O)(=O)c1ccccc1	58.4*	43.9*	47.6*	17.8	98.2*	7.3	8.0	8.7	BSA probe FL=34.6*;TCR-CD3 conf=26.8*
Cn1cccc1/C=N/NC(=O)c1cc2ccccc2cc1O	-2.3	40.2*	17.2*	-4.4	13.1	28.8	.	1.0
O=c1cc(-c2ccccc2)oc2cc(O)ccc12	-2.8	-6.6	9.4	-4.8	-16.3	.	.	.
COCCNc1nc(NCc2ccccc2OC)c2sccc2n1	-0.4	.	-1.6	0.1	-0.7	.	.	.
CCNc1ccc2noc3c2c1C(=O)c1ccccc1-3	126.1*	123.1*	97.8*	153.6*	121.9*	112.3*	116.0*	91.4*	BSA probe FL=+;TCR-CD3 conf=186.6*
O=C(N/N=C/C1CC=CCC1)c1cc2ccccc2cc1O (stereo unspecified)	1.4	39.9*	19.2*	0.2	18.6	28.3	.	7.9
C#CCn1cc(/C=N/Nc2nc3ccccc3[nH]2)c2ccccc21	-5.0	43.0*	55.4*	-2.6	24.1	45.0*	.	61.3*
COc1cc(C(C[N+](=O)[O-])c2c(C)cc3ccccn23)ccc1O (stereo unspecified)	6.6	40.3*	18.8*	7.5	30.4*	39.6*	13.4	6.1
Cc1cc(C)c2cc3c(N)c(C(=O)N4CCc5ccccc5C4)sc3nc2c1	6.7	-19.9	-4.9	4.2	-7.9	.	.	.
Cc1ccc(CN(C)C(=O)c2cccc(S(=O)(=O)N3CCCC3)c2)o1	3.7	3.8	-0.3	3.2	-3.1	.	.	.
COc1ccc(/C=C/c2ccc3c(Br)ccc(O)c3n2)cc1	-4.6	23.2	-2.3	-0.8	17.8	.	.	.
Cc1cccc(C)c1OCc1cccc(C2Nc3ccccc3C(=O)N2Cc2ccco2)c1 (stereo unspecified)	.	.	-6.1	17.8	-22.2	.	.	.
CCCn1nc([N+](=O)[O-])c(C(C#N)c2nc3ccccc3o2)c(Cl)c1=O (stereo unspecified)	-0.8	68.6*	22.0*	22.4*	79.9*	82.7*	94.6*	5.2
CC1CC(=O)c2ccccc2C1C (stereo unspecified)	1.2	0.1	3.6	-0.4	1.5	.	.	.
Cc1ccc(NC(=O)C2CCCO2)c(Br)c1 (stereo unspecified)	-6.3	1.7	-2.1	-0.9	1.1	.	.	.
COC(=O)c1ccc(CO/N=C/c2ccc(OC)cc2OC)cc1	5.8	-23.4	-5.6	1.5	-11.4	.	.	.
COc1ccc(N2CCN(C(=O)COCC(=O)O)CC2)cc1	5.9	5.2	-3.8	0.5	6.2	.	.	.
CCOc1ccccc1CNc1ccc(O)cc1	20.5*	61.2*	33.6*	18.9	57.0*	24.0	.	6.1	BSA probe FL=6.4;TCR-CD3 conf=6.4
Oc1ccc(CCNc2c3ccccc3nc3ccccc23)cc1O	21.0*	62.2*	19.4*	11.8	23.0	83.8*	.	28.7*
N#C/C(=C/c1ccc(N2CCCCC2)o1)C(=O)Nc1ccc2ccccc2c1	0.8	36.5*	20.8*	-25.2	13.7	39.5*	.	2.9
COc1ccc(-n2nnnc2CNC(=O)C2CC(=O)N(c3ccc(Cl)cc3)C2)cc1 (stereo unspecified)	0.6	0.6	-2.8	-1.9	-3.4	.	.	.
SMILES	TCR CD3 inh	HTRA1 inh	SIAE primary	PRMT1 inh	mABHD4 FP	HTRA1 inh conf	ABHD4 confirm	SIAE inh conf	others
O=C(C[C@H]1C/C=C\C[C@H](Cc2ccc(F)cc2)C(=O)O[C@@H](c2ccccc2)CNC1=O)NCCO	-1.4	2.9	-0.1	-1.7	8.0	.	.	.
C[C@H]1[C@@H](OC(=O)NCc2cccs2)CC[C@@]23CCCN2C(=O)CCC[C@@H]13	.	.	-2.1	-1.1	1.6	.	.	.
CCOc1cccc(CNc2ccc(O)cc2)c1OCc1ccc(Cl)cc1	15.7	48.7*	28.9*	4.3	40.6*	18.7	35.7*	8.1
COc1ccc(C2=Nc3ccccc3C2(O)CCN2C(=O)c3ccccc3C2=O)cc1 (stereo unspecified)	3.1	-5.2	-3.5	-2.1	-3.3	.	.	.
Cc1ccc(-c2nc3ncccn3c2N)cc1	-5.2	.	4.0	3.7	5.6	.	.	.
Cc1cc2nc3ccc(N(C)C)cc3nc2cc1N	93.0*	66.0*	29.7*	69.5*	56.8*	59.8*	23.8	31.8*	BSA probe FL=48.3*;TCR-CD3 conf=72.3*
COCCN(CCOC)C(=O)[C@H](CCc1ccccc1)NC(=O)[C@H]1O[C@@H](n2cnc3c(N)ncnc32)[C@H](O)[C@@H]1O	1.6	.	-2.4	6.7	9.6	.	.	.
O=Nc1c(O)c2ccccc2c2ccccc12	0.5	61.5*	29.9*	1.8	50.6*	78.1*	57.9*	24.4*
O=[N+]([O-])c1cccc(N/N=C/c2cccc(O)c2O)c1	7.4	59.7*	23.3*	2.9	36.5*	73.9*	34.1*	-6.1
CCN(CC(=O)Nc1ccc(OC)cc1)C(=O)c1ccc(N2C(=O)CCC2=O)cc1	-5.1	7.7	-1.5	2.5	5.5	.	.	.
COc1cc(/C=N/Nc2ccc([N+](=O)[O-])cc2S(=O)(=O)N2CCOCC2)cc(OC)c1OC	7.6	-3.6	4.3	-1.9	2.8	.	.	.
CCOC(=O)CN1CC23C=CC(O2)C(C(=O)Nc2ccc(OC)cc2OC)C3C1=O (stereo unspecified)	5.2	7.9	-4.8	-4.5	2.0	.	.	.

Screening data (PubChem BioAssay)
